Assays:
Assay type in all cases: functional
Staphylococcus aureus [1] = experiment: Antimicrobial activity against Staphylococcus aureus ATCC […] after 18-24 hrs by two-fold serial dilution method
In short: (§1)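 Agar-medium twofold serial dilution against Gram-positive and Gram-negative strains; MIC taken as the lowest compound concentration giving complete inhibition of bacterial growth after incubation at 35 °C for 18-24 h.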

Staphylococcus aureus [2] = experiment: Antimicrobial activity against extended spectrum beta-lactamases-producing methicillin-sensitive Staphylococcus aureus 10-13 after 18-24 hrs by two-fold serial dilution method; in short: as §1
Staphylococcus aureus [3] = experiment: Antimicrobial activity against extended spectrum beta-lactamases-producing methicillin-sensitive Staphylococcus aureus 10-14 after 18-24 hrs by two-fold serial dilution method; in short: as §1
[4] = test system: Staphylococcus epidermidis; experiment: Antimicrobial activity against extended spectrum beta-lactamases-producing methicillin-resistant Staphylococcus epidermidis 10-10 after 18-24 hrs by two-fold serial dilution method
In short: (§2)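 Agar twofold serial dilution MIC against clinical isolates. MIC was taken as the lowest concentration giving complete inhibition of bacterial growth after incubation at 35 °C for 18-24 h.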

[5] = test system: Staphylococcus epidermidis; experiment: Antimicrobial activity against extended spectrum beta-lactamases-producing methicillin-resistant Staphylococcus epidermidis 10-13 after 18-24 hrs by two-fold serial dilution method; in short: as §2
[6] = test system: Staphylococcus epidermidis; experiment: Antimicrobial activity against extended spectrum beta-lactamases-producing methicillin-sensitive Staphylococcus epidermidis 10-13 after 18-24 hrs by two-fold serial dilution method; in short: as §1
[7] = test system: Staphylococcus epidermidis; experiment: Antimicrobial activity against extended spectrum beta-lactamases-producing methicillin-sensitive Staphylococcus epidermidis 10-15 after 18-24 hrs by two-fold serial dilution method; in short: as §1
Enterococcus faecium [8] = experiment: Antimicrobial activity against Enterococcus faecium 10-5 after 18-24 hrs by two-fold serial dilution method; in short: as §1
Enterococcus faecium [9] = experiment: Antimicrobial activity against Enterococcus faecium 10-9 after 18-24 hrs by two-fold serial dilution method; in short: as §1
Streptococcus pneumoniae [10] = experiment: Antimicrobial activity against extended spectrum beta-lactamases-producing Streptococcus pneumoniae 10-1 after 18-24 hrs by two-fold serial dilution method; in short: as §1
Escherichia coli [11] = experiment: Antimicrobial activity against Escherichia coli ATCC 25922 after 18-24 hrs by two-fold serial dilution method; in short: as §1
Escherichia coli [12] = experiment: Antimicrobial activity against Escherichia coli 10-3 after 18-24 hrs by two-fold serial dilution method; in short: as §1
Escherichia coli [13] = experiment: Antimicrobial activity against extended spectrum beta-lactamases-producing Escherichia coli 10-4 after 18-24 hrs by two-fold serial dilution method; in short: as §1
Klebsiella pneumoniae [14] = experiment: Antimicrobial activity against extended spectrum beta-lactamases-producing Klebsiella pneumoniae 10-1 after 18-24 hrs by two-fold serial dilution method; in short: as §1
Klebsiella pneumoniae [15] = experiment: Antimicrobial activity against Klebsiella pneumoniae 10-2 after 18-24 hrs by two-fold serial dilution method; in short: as §1
Klebsiella pneumoniae [16] = experiment: Antimicrobial activity against Klebsiella pneumoniae 10-3 after 18-24 hrs by two-fold serial dilution method; in short: as §1
Klebsiella pneumoniae [17] = experiment: Antimicrobial activity against Klebsiella pneumoniae 10-4 after 18-24 hrs by two-fold serial dilution method; in short: as §1
Pseudomonas aeruginosa [18] = experiment: Antimicrobial activity against Pseudomonas aeruginosa 10-12 after 18-24 hrs by two-fold serial dilution method; in short: as §1
Pseudomonas aeruginosa [19] = experiment: Antimicrobial activity against extended spectrum beta-lactamases-producing Pseudomonas aeruginosa 10-5 after 18-24 hrs by two-fold serial dilution method; in short: as §1
Pseudomonas aeruginosa [20] = experiment: Antimicrobial activity against extended spectrum beta-lactamases-producing Pseudomonas aeruginosa 10-9 after 18-24 hrs by two-fold serial dilution method; in short: as §1
Pseudomonas aeruginosa [21] = experiment: Antimicrobial activity against extended spectrum beta-lactamases-producing Pseudomonas aeruginosa 10-15 after 18-24 hrs by two-fold serial dilution method; in short: as §1
Pseudomonas aeruginosa [22] = experiment: Antimicrobial activity against extended spectrum beta-lactamases-producing Pseudomonas aeruginosa 10-18 after 18-24 hrs by two-fold serial dilution method; in short: as §1
Pseudomonas aeruginosa [23] = experiment: Antimicrobial activity against extended spectrum beta-lactamases-producing Pseudomonas aeruginosa 10-20 after 18-24 hrs by two-fold serial dilution method; in short: as §1
Staphylococcus aureus [24] = experiment: Antimicrobial activity against methicillin-resistant Staphylococcus aureus clinical isolate after 18-24 hrs by two-fold serial dilution method; in short: as §2
[25] = test system: Staphylococcus epidermidis; experiment: Antimicrobial activity against methicillin-resistant Staphylococcus epidermidis clinical isolate after 18-24 hrs by two-fold serial dilution method
Staphylococcus aureus [26] = experiment: Ratio of levofloxacin MIC to compound MIC for Staphylococcus aureus ATCC […] after 18-24 hrs by two-fold serial dilution method
[27] = test system: Staphylococcus epidermidis; experiment: Ratio of levofloxacin MIC to compound MIC for extended spectrum beta-lactamases-producing methicillin-sensitive Staphylococcus epidermidis 10-11 after 18-24 hrs by two-fold serial dilution method
In short: (§3)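 MICs were determined by the standard twofold serial dilution method on agar media against the test strains, with levofloxacin run as a reference. MIC is the lowest concentration giving complete inhibition of bacterial growth after 18–24 h incubation at 35 °C. The ratio is levofloxacin MIC divided by test-compound MIC.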

[28] = test system: Staphylococcus epidermidis; experiment: Ratio of levofloxacin MIC to compound MIC for extended spectrum beta-lactamases-producing methicillin-sensitive Staphylococcus epidermidis 10-15 after 18-24 hrs by two-fold serial dilution method; in short: as §3
Enterococcus faecalis [29] = experiment: Ratio of levofloxacin MIC to compound MIC for Enterococcus faecalis 10-5 after 18-24 hrs by two-fold serial dilution method
Enterococcus faecium [30] = experiment: Ratio of levofloxacin MIC to compound MIC for Enterococcus faecium 10-5 after 18-24 hrs by two-fold serial dilution method
Enterococcus faecium [31] = experiment: Ratio of levofloxacin MIC to compound MIC for Enterococcus faecium 10-9 after 18-24 hrs by two-fold serial dilution method
Streptococcus pneumoniae [32] = experiment: Ratio of levofloxacin MIC to compound MIC for extended spectrum beta-lactamases-producing Streptococcus pneumoniae 10-1 after 18-24 hrs by two-fold serial dilution method
Streptococcus pneumoniae [33] = experiment: Ratio of levofloxacin MIC to compound MIC for extended spectrum beta-lactamases-producing Streptococcus pneumoniae 10-4 after 18-24 hrs by two-fold serial dilution method; in short: as §3
[34] = test system: Staphylococcus epidermidis; experiment: Ratio of gemifloxacin MIC to compound MIC for extended spectrum beta-lactamases-producing methicillin-sensitive Staphylococcus epidermidis 10-11 after 18-24 hrs by two-fold serial dilution method
[35] = test system: Staphylococcus epidermidis; experiment: Ratio of gemifloxacin MIC to compound MIC for extended spectrum beta-lactamases-producing methicillin-sensitive Staphylococcus epidermidis 10-13 after 18-24 hrs by two-fold serial dilution method
[36] = test system: Staphylococcus epidermidis; experiment: Ratio of gemifloxacin MIC to compound MIC for extended spectrum beta-lactamases-producing methicillin-sensitive Staphylococcus epidermidis 10-15 after 18-24 hrs by two-fold serial dilution method
Enterococcus faecalis [37] = experiment: Ratio of gemifloxacin MIC to compound MIC for Enterococcus faecalis 10-6 after 18-24 hrs by two-fold serial dilution method
Enterococcus faecalis [38] = experiment: Ratio of gemifloxacin MIC to compound MIC for Enterococcus faecalis 10-7 after 18-24 hrs by two-fold serial dilution method
Enterococcus faecium [39] = experiment: Ratio of gemifloxacin MIC to compound MIC for Enterococcus faecium 10-5 after 18-24 hrs by two-fold serial dilution method
Enterococcus faecium [40] = experiment: Ratio of gemifloxacin MIC to compound MIC for Enterococcus faecium 10-9 after 18-24 hrs by two-fold serial dilution method
Streptococcus pneumoniae [41] = experiment: Ratio of gemifloxacin MIC to compound MIC for extended spectrum beta-lactamases-producing Streptococcus pneumoniae 10-1 after 18-24 hrs by two-fold serial dilution method
Streptococcus pneumoniae [42] = experiment: Ratio of gemifloxacin MIC to compound MIC for extended spectrum beta-lactamases-producing Streptococcus pneumoniae 10-4 after 18-24 hrs by two-fold serial dilution method

COc1ccc(OC)c(CO/N=C2\CN(c3nc4c(cc3F)c(=O)c(C(=O)O)cn4C3CC3)CC2CN)c1.CS(=O)(=O)O (racemic)
MIC (Staphylococcus aureus [1]): < 0.008 µg/mL | MIC (Staphylococcus aureus [2]): 0.03 µg/mL | MIC (Staphylococcus aureus [3]): 0.03 µg/mL | MIC [4]: 0.25 µg/mL | MIC [5]: 0.25 µg/mL | MIC [6]: 0.03 µg/mL | MIC [7]: 4 µg/mL | MIC (Enterococcus faecium [8]): 4 µg/mL | MIC (Enterococcus faecium [9]): 4 µg/mL | MIC (Streptococcus pneumoniae [10]): 0.06 µg/mL | MIC (Escherichia coli [11]): 0.06 µg/mL | MIC (Escherichia coli [12]): > 128 µg/mL | MIC (Escherichia coli [13]): > 128 µg/mL | MIC (Klebsiella pneumoniae [14]): > 128 µg/mL | MIC (Klebsiella pneumoniae [15]): > 128 µg/mL | MIC (Klebsiella pneumoniae [16]): > 128 µg/mL | MIC (Klebsiella pneumoniae [17]): > 128 µg/mL | MIC (Pseudomonas aeruginosa [18]): > 128 µg/mL | MIC (Pseudomonas aeruginosa [19]): > 128 µg/mL | MIC (Pseudomonas aeruginosa [20]): > 128 µg/mL | MIC (Pseudomonas aeruginosa [21]): > 128 µg/mL | MIC (Pseudomonas aeruginosa [22]): > 128 µg/mL | MIC (Pseudomonas aeruginosa [23]): > 128 µg/mL | MIC50 (Staphylococcus aureus [24]): 0.5 µg/mL | MIC90 (Staphylococcus aureus [24]): 1 µg/mL | MIC50 [25]: 0.25 µg/mL | MIC90 [25]: 4 µg/mL | Ratio (Staphylococcus aureus [26]): 8 | Ratio [27]: 8 | Ratio [28]: 8 | Ratio (Enterococcus faecalis [29]): 8 | Ratio (Enterococcus faecium [30]): 8 | Ratio (Enterococcus faecium [31]): 8 | Ratio (Streptococcus pneumoniae [32]): 8 | Ratio (Streptococcus pneumoniae [33]): 8 | Ratio [34]: 2 | Ratio [35]: 2 | Ratio [36]: 2 | Ratio (Enterococcus faecalis [37]): 2 | Ratio (Enterococcus faecalis [38]): 2 | Ratio (Enterococcus faecium [39]): 2 | Ratio (Enterococcus faecium [40]): 2 | Ratio (Streptococcus pneumoniae [41]): 2 | Ratio (Streptococcus pneumoniae [42]): 2

From ChEMBL document CHEMBL2062435, “Synthesis and in vitro antibacterial activity of gemifloxacin derivatives containing a substituted benzyloxime moiety” (2012)
